KCNK9 inh = KCNK9 potassium channel inhibitors, primary screen, HEK293 cells, thallium flux. Potassium channel subfamily K member 9 (Homo sapiens), Q9NPC2. FluxOR thallium flux fluorescence; hits give low values. B-score at 10 µM. 310,000 compounds, 1.2% hits. AID 488922, 2010;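 active means ratio B-score over 3 SD below the library mean, with starting fluorescence within 5 SD of its mean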;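 further: negative B-score means less thallium flux so channel inhibition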
KCNK3 block = human KCNK3 channel inhibitors, primary screen, CHO cells, FluxOR thallium flux, B-score; FluxOR fluorescence; hits give low values; 340,000 compounds, 0.84% hits; B-score at 10 µM;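 active means B-score under library mean minus 4 SD, starting fluorescence ratio at most library mean plus 5 SD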;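 further: more negative B-score means stronger inhibition of thallium flux through KCNK3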
KCNQ1 act = potentiators or activators of KCNQ1 channel, primary screen, cell-based, thallium flux, high-throughput; B-score at 10 µM; AID 2648, 2010; Potassium voltage-gated channel subfamily KQT member 1 (Homo sapiens), P51787; 310,000 compounds, 0.35% hits; CHO-K1 KCNQ1, thallium flux FluxOR fluorescence; hits give high values;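 active means fluorescence ratio B-score, a plate-corrected score, at least three library SD, with initial intensity B-score within 5 SD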
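Schedule – 37 °C overnight plating, 90-min dark dye load, 20-min compound pretreatment · System – stable KCNQ1 CHO-K1 line · Probe or stimulus – thallium- and potassium-containing depolarizing buffer · Measured by – kinetic FluxOR fluorescence, 10 s baseline plus 110 s post-stimulus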
KCNQ1 block = inhibitors of human KCNQ1 channel, primary screen, cell-based, thallium flux, high-throughput; 310,000 compounds, 1.3% hits; AID 2642, 2010; Potassium voltage-gated channel subfamily KQT member 1 (Homo sapiens), P51787; B-score at 10 µM; CHO-K1 KCNQ1, FluxOR thallium flux fluorescence; hits give high values;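 active means compounds whose thallium flux B-score, printed positive for inhibition, exceeds three library SD while starting fluorescence stays within three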;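 further: channel opened by potassium depolarization with thallium stimulus after 20 min compound exposure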
Cl transport mod = KCC2 cotransporter modulators, thallium flux, primary screen, cell-based, HEK293 KCC2, FluoZin-2 fluorescence, MLSMR; B-score of Tl+ flux slope (higher = more flux/activation; lower = inhibition) at 10 µM; Solute carrier family 12 member 5 (Homo sapiens), Q9H2X9; KCC2 cells, thallium flux FluoZin-2 fluorescence; 190,000 compounds, 2.2% hits; AID 1456, 2008;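 active means thallium flux slope and its plate-corrected score both differing from the plate sample mean at a set confidence after two filtering rounds, in either direction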;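 further: slope of fluorescence scaled to starting intensity during 10 to 20 s after thallium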
hERG protect = hERG rescue from dofetilide block, primary screen, cell-based, CHO-hERG, FluxOR thallium flux, dofetilide IC70. activation (rescue from dofetilide block), less the hit threshold, % at 10 µM. 310,000 compounds, 0.51% hits. Voltage-gated inwardly rectifying potassium channel KCNH2 (Homo sapiens), Q12809. dofetilide IC70 present;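 active means activation above the mean of controls blocked by dofetilide plus 5 SD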;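 further: thallium influx through hERG after potassium depolarization seen as dye fluorescence rise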
KCNK9 inh conf = KCNK9 potassium channel inhibitors, confirmation, HEK293 cells, thallium flux, duplicate | inhibition, % at 10 µM | 4,900 compounds, 43% hits | FluxOR thallium flux fluorescence | shares compounds with KCNK9 inh;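 active means thallium signal inhibited by more than 5 SD of the compound-free buffer control wells, on both duplicate plates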
Kir2-1 spec = mouse Kir2.1 channel inhibition, confirmation, selectivity assay for KCNK9 modulator project, cell-based, HEK293, thallium flux. shares compounds with KCNK9 inh. Kir2.1 cells, FluxOR thallium flux fluorescence. inhibition, % at 10 µM. 4,900 compounds, 4% hits. AID 492993, 2010;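 active means thallium signal drop more than 5 SD beyond the mean of the no-compound control wells, seen in both duplicate plates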;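 further: signal is fluorescence rise after thallium addition divided by baseline fluorescence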
KCNK9 uninduced = thallium flux in non-induced HEK293 cells, confirmation, counter-screen for KCNK9 inhibitor project, cell-based, second counter screen, non-induced KCNK9-HEK293 | shares compounds with KCNK9 inh | FluxOR thallium flux | inhibition, % at 10 µM | 4,900 compounds, 40% hits | AID 492997, 2010;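 active means thallium signal drop beyond 5 SD of the untreated control mean, on both duplicate plates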
Hits are given with their value; – = inactive; · = no result shown. An excerpt weighted towards active compounds, which were near 4.1% of everything screened.

SMILES | KCNK9 inh | KCNK3 block | KCNQ1 act | KCNQ1 block | Cl transport mod | hERG protect | KCNK9 inh conf | Kir2-1 spec | KCNK9 uninduced
Cc1ccc(/C=C/C(=O)c2ccccc2O)cc1 | – | – | – | – | – | – | · | · | ·
CN(C)C(CNC(=O)c1ccccc1OCc1ccc(Cl)cc1)c1ccco1 (stereo not drawn) | – | – | – | – | · | – | · | · | ·
Fc1ccc(C2c3[nH]c4ccccc4c3CCN2Cc2ccoc2)cc1 (stereo not drawn) | – | – | – | – | – | – | – | – | –
CC1CCc2c(sc3ncnc(SCC(=O)N(C)C4CCS(=O)(=O)C4)c23)C1 (stereo not drawn) | · | – | · | · | · | · | · | · | ·
C(=N/Nc1nc(-c2ccccc2)cc(-c2ccccc2)n1)/c1cccnc1 | – | – | – | – | – | – | – | – | –
c1ccc(C(CN2CCCCC2)Oc2ccccn2)cc1 (stereo not drawn) | · | – | · | · | · | · | · | · | ·
CN(C)c1ccc2nc3ccc(=[N+](C)C)cc-3sc2c1 | – | – | – | – | – | – | · | · | ·
COc1ccc(C2=NN(C(=O)c3ccccc3)C(c3cccc([N+](=O)[O-])c3)C2)cc1 (stereo not drawn) | -18 | – | – | – | – | – | 54% | – | 28%
O=C(COC(=O)Cc1ccc(Cl)cc1)NCc1cccs1 | · | – | · | · | · | · | · | · | ·
CC(/C=N/NC(=O)CSc1ccccn1)=C\c1ccc(C(C)C)cc1 | -12.9 | – | – | – | – | – | 59.0% | – | 37.0%
Cc1ccc(N(C(=O)Nc2ccccc2)C2=NCCC2)cc1 | – | – | – | – | – | – | · | · | ·
CCCc1cc(=O)oc2cc(OCC(=O)NCCCN3CCOCC3)ccc12 | – | – | – | – | · | – | · | · | ·
COC(=O)C1=C(C(=O)OC)SC(=C2C(=S)C(C)(C)N(C(=O)CC(C)C)c3ccccc32)S1 | -11.1 | – | – | – | – | – | 26.0% | – | 32.0%
CCCCN(C)C(=O)c1cccc(OC2CCN(CC(C)(C)C)CC2)c1 | -12 | – | – | – | · | – | – | – | –
CCOC(=O)c1c(C)oc2cc(Br)c(OC(C)C(=O)OCC)cc12 (stereo not drawn) | – | – | – | – | – | – | – | – | –
CCC/C=N/Nc1nnc(Cc2ccc(OC)c(OC)c2)c(=O)[nH]1 | – | – | – | – | · | – | · | · | ·
O=C(CCN1C(=O)c2ccccc2S1(=O)=O)Nc1cccc2ccccc12 | – | – | – | – | – | – | · | · | ·
O=C(N/N=C/c1ccc(O)cc1O)c1ccc(CN2C(=O)c3cccc4cccc2c34)cc1 | -12 | -12 | – | – | – | – | 37% | – | 33%
CN(c1ccccc1)S(=O)(=O)c1cccc(NC(=O)CSc2ncc(C(F)(F)F)cc2Cl)c1 | -8.9 | – | – | 7 | – | – | 42% | – | 30%
COc1ccc(/C=C2\SC(=S)N(CCC(=O)Nc3cccc(C(=O)O)c3)C2=O)cc1 | – | – | – | – | · | – | · | · | ·
CC(=O)NC(=S)Nc1ccc(N2CCOCC2)c(S(=O)(=O)Nc2cc(Cl)ccc2Cl)c1 | -15 | – | – | – | – | – | 66% | – | 27%
CC(=O)Nc1cc2c(cc1Br)OCCO2 | – | – | – | – | – | – | · | · | ·
CCc1nn(CC(=O)N2CC(C)CC(C)C2)c(=O)c2cccn12 (stereo not drawn) | – | – | – | – | · | – | · | · | ·
Cc1ccc(C(=O)OCCN2CCN(c3ncc(C(F)(F)F)cc3Cl)CC2)cc1 | – | – | – | – | · | – | – | – | –
Cc1ccc(CNC2CCCCC2)s1 | – | – | – | – | · | – | · | · | ·
SMILES | KCNK9 inh | KCNK3 block | KCNQ1 act | KCNQ1 block | Cl transport mod | hERG protect | KCNK9 inh conf | Kir2-1 spec | KCNK9 uninduced
COc1ccc2oc(=O)c(-c3csc(Nc4cccc(O)c4)n3)cc2c1 | -15 | – | – | 11 | – | – | 66% | – | 28%
Cc1cccnc1Nc1nc(-c2ccccc2)cs1 | – | – | – | – | · | – | – | – | 26%
CC(C)c1ccc(S(=O)(=O)/N=C2\C=C(NS(=O)(=O)c3ccccc3)C(=O)c3ccccc32)cc1 | -9.4 | – | – | 18 | · | – | 32% | – | 32%
CCCNS(=O)(=O)c1cccc(C(=O)NNC(=O)c2cc(C)oc2C)c1 | – | – | – | – | · | – | · | · | ·
CC(C)OC(=O)CSc1nc(Cc2cccs2)nc2ccccc12 | -11.9 | – | – | – | – | – | 54.0% | 45.0% | 32.5%
Cc1ccc(OCCCn2ccnc2)cc1C | – | – | – | – | – | – | · | · | ·
COc1ccccc1N1C(C)=CC(=C(C#N)c2nc3ccccc3s2)C=C1C | -8.4 | – | – | – | – | – | 37% | – | 70%
CCCCC(CC)COC1(c2ccccc2)OC(=O)c2ccccc21 (stereo not drawn) | -17.7 | – | – | – | – | – | 76.5% | – | 50.0%
CCOc1ccc(Cc2n[nH]c(=S)n2Cc2ccccc2)cc1 | -15 | – | – | – | – | – | 32.0% | – | 33.5%
Cc1ccc(CSCc2ccc(C(=O)NCCC(C)C)o2)cc1 | – | – | – | – | · | – | – | – | –
COc1ccc(NC(=O)C2CCN(S(C)(=O)=O)CC2)cc1 | – | – | – | – | · | – | · | · | ·
O=C(c1cccc(S(=O)(=O)N2CCCCC2)c1)N(CCc1ccccc1)Cc1ccccc1 | -16.2 | – | – | 6 | · | – | 61.5% | – | 35.5%
COc1ccc(C(=O)c2cccc(C(=O)c3ccc(OC)c(C)c3)c2)cc1C | – | – | – | – | · | – | – | – | –
CC1CCN(C(c2ccccc2)c2nnnn2C(C)(C)C)CC1 (stereo not drawn) | – | – | – | – | – | – | · | · | ·
CNC(=O)/C(C#N)=C/c1c(N2CCN(c3cccc(Cl)c3)CC2)nc2c(C)cccn2c1=O | – | – | – | – | · | – | · | · | ·
